Here are results for 13 compounds from ChEMBL document CHEMBL1955834, “Disparate SAR data of griseofulvin analogues for the dermatophytes Trichophyton mentagrophytes, T. rubrum, and MDA-MB-231 cancer cells” (J Med Chem, 2012).

The subject of data set [1] is MDA-MB-231. Briefly: Cytotoxicity against human MDA-MB-231 cells assessed as cell viability after 48 hrs by MTT assay. The class given is functional, cell-based. Conditions: MDA-MB-231, 48 h. In short, it runs like this:
(§1)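 MDA-MB-231 cells were grown in L-15 with 10% FCS at 37 °C and seeded at (2-3) × 10^4 per well. Exposure was 24 and/or 48 h, then MTT for at least 4 h, with absorbance read at 570/630 nm. Each condition had at least 3 replicates, reported as mean ± SD of a representative experiment repeated at least three times.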

The test system of data set [2] is V79. Briefly: Cytotoxicity against Chinese hamster V79 cells. Conditions: Cricetulus griseus. It counts as functional, cell-based.
Data set [3] deals with Trichophyton mentagrophytes. Briefly: Antifungal activity against Trichophyton mentagrophytes IBT 2724 after 7 days by micro broth dilution method. The class given is functional, organism-based. Conditions: IBT 2724, 168 h. The procedure, abridged: (§2)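 T. mentagrophytes IBT2724 was tested by broth microdilution using an 8-fold dilution series of 10 concentrations from 50 μM down to 0.4 μM, with 1% DMSO. The inoculum was prepared per CLSI M38-A2, adjusted to OD530 0.90–1.5 and diluted 50-fold in RPMI/MOPS at pH 7.00. Plates ran 7 days at 37 °C with an OD read-out. IC50 came from a variable-slope sigmoidal fit.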

Data set [4] relates to Trichophyton rubrum. In words: Antifungal activity against Trichophyton rubrum IBT 29284 after 7 days by micro broth dilution method. The class given is functional, organism-based. Conditions: IBT 29284, 168 h. The procedure, abridged: (§3)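 T. rubrum IBT29284 was tested by broth microdilution using a 4-fold dilution series of 10 concentrations from 50 μM down to 0.2 μM, with 1% DMSO. The inoculum followed CLSI M38-A2, set to OD530 0.90–1.5 and diluted 50-fold in RPMI/MOPS at pH 7.00. Incubation was 7 days at 37 °C, read by OD. IC50 came from a variable-slope sigmoidal fit.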

The test system of data set [5] is MDA-MB-231. Briefly: Ratio of griseofulvin IC50 to compound IC50 for human MDA-MB-231 cells. It counts as functional.
Data set [6] has as its system Trichophyton mentagrophytes. Briefly: Antifungal activity against Trichophyton mentagrophytes IBT 2724 at 50 uM after 7 days by micro broth dilution method. It counts as functional. Conditions: for inhibition at 50 µM: IBT 2724, 168 h. The procedure, abridged: as §2
Data set [7] has as its system Trichophyton rubrum. Briefly: Antifungal activity against Trichophyton rubrum IBT 29284 at 50 uM after 7 days by micro broth dilution method. It counts as functional. In short, it runs like this:
as §3

Data set [8] concerns SCC114. Briefly: (§4) Cytotoxicity against human SCC114 cells by phenotype-based spindle multipolarity assay. The class given is functional, cell-based.
Data set [9] can be described thus: Drug degradation in phosphate buffered saline at pH 7.4 assessed as compound hydrolysis after 48 hrs. It counts as physicochemical. Conditions: read-out: Drug degradation. In short, it runs like this:
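Oximes were held in PBS at pH 7.4 for 48 h, and hydrolysis to the parent ketones was monitored.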

Data set [10] can be described thus: as §4. It counts as functional, cell-based.
Data set [11] relates to HeLa. Briefly: Cytotoxicity against human HeLa cells. The class given is functional, cell-based.
For data set [12], the system named is MDA-MB-231. In words: Cytotoxicity against human MDA-MB-231 cells assessed as cell viability at 50 uM after 48 hrs by MTT assay. It counts as functional. Conditions: for inhibition at 50 µM: MDA-MB-231, 48 h. The procedure, abridged: as §1

Calls of active or inactive are those of the source. No cut-off for these calls is given here.

For `CCCOC1=CC(=O)C[C@@H](C)[C@]12Oc1c(Cl)c(OC)cc(OC)c1C2=O`, the half-maximal inhibitory concentration (IC50) was found to be 16 µM in [1], 0.7 µM in data set [2], 50 nM in data set [3] and 620 nM in data set [4].

In the case of `COC(=O)C1=CC(=O)C=C(OC)[C@]12Oc1c(Cl)c(C)c(Cl)c(O)c1C2=O`, in data set [1], the IC50 is 9.9 µM. In data set [5], the “Ratio IC50” value was 2. The inhibition result in data set [6] and in [7] was “inactive” throughout.

In the case of `COc1cc(OC)c2c(c1Cl)O[C@]1(C2=O)C(OCc2ccc(COC3=CC(=O)C[C@@H](C)[C@]34Oc3c(Cl)c(OC)cc(OC)c3C4=O)cc2)=CC(=O)C[C@H]1C`, in data set [1], the IC50 turned out to be 8.5 µM. In data set [5], the “Ratio IC50” value amounted to 2. The inhibition entry in data set [6] and in data set [7] was “inactive” throughout.

Turning to `COc1cc(OC)c2c(c1Cl)O[C@@]1(C(=O)C=C(OC(C)C)C[C@H]1C)C2=O`, the inhibition result in data set [8] and in data set [7] was “inactive” throughout. Moreover, the IC50 in data set [1] worked out at 48 µM. This compound also showed an inhibition at 50 µM in [6] of under 50%.

Consider `COc1cc(OC)c2c(c1Cl)O[C@]1(C2=O)C(OCc2cccc3ccccc23)=C/C(=N\O)C[C@H]1C`, for which the IC50 in data set [1] turned out to be 8.3 µM. The inhibition entry in [6] and in data set [7] was “inactive” throughout. Moreover, the degraded at 48 h in data set [9] was under 5%.

Consider `COC1=CC(=O)C[C@@H](C)[C@]12Oc1c(Cl)c(OC)cc(OC)c1C2=O` [GRISEOFULVIN], for which the IC50 in [10] was determined as 20 µM; in [1] it was 18 µM; in data set [11] it was 25 µM; in [2], 8 µM; in [3] it was 58 nM; in data set [4] it was 380 nM.

As for `CCCOC1=CC(=O)[C@@]2(Oc3c(Cl)c(OC)cc(OC)c3C2=O)[C@H](C)C1`, the inhibition entry in data set [8] and in [7] was “inactive” throughout. Moreover, the IC50 in data set [1] came to 43 µM. Moreover, the inhibition at 50 µM in data set [6] is under 50%.

Consider `CCOC1=CC(=O)[C@@]2(Oc3c(Cl)c(OC)cc(OC)c3C2=O)[C@H](C)C1`, for which the inhibition entry in data set [8] and in data set [7] was “inactive” throughout. Further, the inhibition at 50 µM in data set [12] and in data set [6] was under 50% in each case.

Take `COc1cc(OC)c2c(c1Cl)O[C@@]1(C(=O)C=C(OCc3ccccc3)C[C@H]1C)C2=O`: the inhibition result in [8] and in [7] was “inactive” throughout. Also, the inhibition at 50 µM in [12] and in [6] was under 50% in each case.

`COC1=CC(=O)[C@@]2(Oc3c(Cl)c(OC)cc(OC)c3C2=O)[C@H](C)C1`: the inhibition result in data set [8], in data set [12], in data set [6] and in data set [7] was “inactive” each time.

For the compound `COc1cc(OC)c2c(c1Cl)O[C@]1(C2=O)C(OCc2ccccc2)=C/C(=N\O)C[C@H]1C`, the figures for the IC50 in [1], in [3] and in data set [4] were 1.4 µM, 300 nM and 7900 nM, respectively. Also, in data set [9], the degraded at 48 h was under 5%.

In the case of `COC1=C/C(=N\O)C[C@@H](C)[C@]12Oc1c(Cl)c(OC)cc(OC)c1C2=O`, the results for the IC50 in [1], in data set [3] and in [4] were 12 µM, 190 nM and 1300 nM, respectively. In [9], the degraded at 48 h is under 5%.

Regarding `COc1cc(OC)c2c(c1Cl)O[C@@]1(C(=O)C=C(OCC3CC3)C[C@H]1C)C2=O`, the inhibition result in data set [8] and in [7] was “inactive” throughout. Besides, the IC50 in [1] amounted to 52 µM. The inhibition at 50 µM in data set [6] is under 50%.
